Consider 4 molecules from ChEMBL document CHEMBL1122504, “Heterocyclic Quinones. 4. A new highly cytotoxic drug: 6,7-bis(1-aziridinyl)-5,8-quinazolinedione” (1983).

Each structure is given as a SMILES string. Values joined by “and” are separate entries in the source; they are usually repeats but may differ in a detail not shown here. Identical values can stand only once.

This assay relates to L1210. As to the kind of experiment: Concentration that decreases the growth rate of the L1210 cells by 50% after 48 hr of culture. Type of assay: functional. The note with it: Mus musculus, L1210, 48 h; read-out: ID50 (the source's name). The gist of the method: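 L1210 leukemia cells cultured with increasing drug concentrations for 48 h at 37 °C under 5% CO2. Percentage inhibition of control growth was fitted by least-squares linear regression against log dose, and the concentration lowering control growth by 50% was estimated from the regression equation.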
For the molecule `O=C1C(N2CCCCC2)=CC(=O)c2ncncc21`, the IC50 was 0.359 µg/mL and 1.48 µM.
With `COC1=C(N)C(=O)c2ncncc2C1=O` the figure was 0.215 µg/mL and 1.05 µM; with `COC1=CC(=O)c2ncncc2C1=O`, 0.593 µg/mL and 3.12 µM; with `COC1=C(Br)C(=O)c2ncncc2C1=O`, 0.889 µg/mL and 3.31 µM.
